# Hits are enriched below; roughly 2% of the tested compounds scored in any of these assays.
# NR2E3 ag-1 – activates human photoreceptor nuclear receptor NR2E3; AID 2300; Q9Y5X4; hit rate 0.12% among 320,000; GST-NR2E3/biotin-RetCOR TR-FRET, 1536-well; inhibition of corepressor binding, % at 4.78 µM;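 active means percent inhibition above the cutoff of mean plus 3 SD of all tested compounds, set per screening campaign, cut at about 20% in these data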
# Target sequence (Q9Y5X4 whole entry, looked up): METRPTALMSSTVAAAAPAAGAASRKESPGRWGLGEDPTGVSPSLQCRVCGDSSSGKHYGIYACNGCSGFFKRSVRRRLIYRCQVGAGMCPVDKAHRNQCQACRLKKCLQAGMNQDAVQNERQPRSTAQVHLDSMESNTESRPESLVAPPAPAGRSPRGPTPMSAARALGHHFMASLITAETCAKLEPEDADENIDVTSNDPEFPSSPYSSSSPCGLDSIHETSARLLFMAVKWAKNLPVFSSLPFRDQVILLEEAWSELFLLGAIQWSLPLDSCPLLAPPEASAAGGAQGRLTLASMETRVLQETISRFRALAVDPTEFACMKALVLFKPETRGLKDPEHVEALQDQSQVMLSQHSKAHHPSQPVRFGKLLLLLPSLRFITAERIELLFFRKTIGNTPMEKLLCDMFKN
#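 Test system – NR2E3–RetCOR corepressor complex · Quantity – NR2E3 fusion 1.35 nM · Buffer or medium – Tris pH 7.5 · Incubation – Compound–protein incubation for 5 h at 4 °C · Technique – TR-FRET, Eu(K)-anti-GST donor, streptavidin-D2 acceptor, ex 340, em 617/671 nm · Evaluation – percent inhibition of 671/617 nm emission ratio versus biotin and DMSO controls · Plate – 1536-well format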
# T cell modulator – modulates CD8 T cell binding to vesicles; 2C CD8+ T cell-vesicle binding, flow cytometry; hits give low values; response (vesicle binding), % at 7 µM; hit rate 0.068% among 330,000;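 active means response, share of CD8 T cells binding vesicles, and their 90th percentile fluorescence all below set limits, cut at about 80% in these data, passing the limit was not always enough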;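 further: values below 100% mean blocked vesicle binding to the CD8+ T cells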
#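 Benchmarks: naked versus QL9-loaded vesicles / Assay system: purified 2C TCR transgenic mouse naive CD8+ T cells / Technique: high-throughput flow cytometry with anti-B7-1 and anti-CD8 staining / Timing: Cell–vesicle co-incubation 1.5 h at 37 °C, staining 20 min on ice / Read-out: percent CD8+ FL2 mean versus row control / Probe or stimulus: QL9-loaded Drosophila micro-vesicles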
# GAA850 FXN act – increases GAA850 frataxin promoter reporter activity | HEK293 lucGAA850 FXN promoter luciferase reporter, 24 h; percent of 10 µM SAHA response | activation, % at 6 µM | hit rate 0.56% among 360,000 | AID 540364;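 active means activation above the average of all compounds screened plus 3 SD, cutoff fixed separately per campaign, cut at about 7.5% in these data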
# Myeloid diff 2 – compounds promoting myeloid differentiation; ER-HoxA9 myeloid progenitors, lysozyme-GFP differentiation, flow cytometry; calls only at 10 µM; hit rate 1% among 360,000;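 active means normalized GFP-positive differentiation at or above the plate's own cutoff, the solvent-only control mean plus 3 SD; inconclusive means no clear call, values can overlap the other calls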;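 further: cells exposed to compound for four days before flow analysis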
# NR2E3 ag-2 – activates human NR2E3 receptor; CHO-S Gal4-NCOR/VP16-NR2E3 two-hybrid, luciferase; hit rate 0.35% among 360,000; inhibition of corepressor binding, % at 3.98 µM; AID 602229; Q9Y5X4;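 active means inhibition above the mean of all tested compounds plus 3 SD, cut at about 70% in these data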;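 further: higher means lower luciferase signal from less NR2E3 corepressor binding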
# NR2E3 ag conf – NR2E3 agonism confirmed in two-hybrid assay | shares compounds with NR2E3 ag-2 | CHO-S mammalian two-hybrid NR2E3-NCOR, luciferase luminescence | inhibition, % at 3.98 µM | hit rate 51% among 2,300 | AID 624378;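 active means average inhibition above a cutoff equal to the mean inhibition of all tested compounds plus one SD, cut at about 70% in these data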
# VP16 counter – counter-screen for NR2E3 agonists: GAL4-VP16 reporter inhibitors | shares compounds with NR2E3 ag-2 | hit rate 29% among 2,300 | inhibition, % at 3.98 µM | CHO-S GAL4-VP16 luciferase reporter, luminescence;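 active means mean inhibition above a cutoff equal to the average over all tested compounds plus one standard deviation, cut at about 70% in these data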;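 further: luciferase from a UAS reporter driven by GAL4-VP16 transactivation; higher means less reporter light so more repression of VP16 activity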
# A number is an active result; . = inactive; ? = inconclusive; / = no result given; + = active, no number.
SMILES,NR2E3 ag-1,T cell modulator,GAA850 FXN act,Myeloid diff 2,NR2E3 ag-2,NR2E3 ag conf,VP16 counter
CCN(CC(=O)Nc1c(F)cccc1F)C(=O)C1(c2ccccc2)CC1,.,.,.,.,.,/,/
C[C@H]1[C@@H](Cc2cc(Cl)cc(Cl)c2)N(c2ccccc2)c2ccccc2CN1Cc1ccccc1,/,/,/,.,/,/,/
Cc1sc2nc(COC(=O)c3ccc(N4CCCC(C)C4)c([N+](=O)[O-])c3)[nH]c(=O)c2c1C (configuration not stated),.,.,.,.,.,/,/
COc1ccc(CCC(=O)NCC(=O)OCc2ccccc2)cc1,.,.,.,.,.,/,/
CCOc1cc(S(=O)(=O)NCc2ccncc2)ccc1Cl,.,.,.,.,88.1,97.3,87.4
O=C(O)C1CCCCC1C(=O)Nc1ccc2c(c1)OCCO2 (configuration not stated),.,.,.,.,.,.,.
CN(Cc1nc(-c2cnccn2)no1)CC1(c2ccccc2)CC1(C)C (configuration not stated),.,.,.,.,.,/,/
Cc1nc(Nc2ccc(Cl)cc2)c2nnn(Cc3ccccc3)c2n1,.,.,.,.,.,/,/
O=C(Nc1ccc(Cl)c(Cl)c1)c1cccc(S(=O)(=O)NCc2cccnc2)c1,.,.,.,.,.,84.3,71.5
Cc1ccc(S(=O)(=O)NCc2ccc(C(=O)N3CCN(c4ccc([N+](=O)[O-])cc4)CC3)cc2)cc1,.,.,.,.,.,82.6,.
Cc1c(C(=O)NCc2ccc(F)cc2)sc(=O)n1Cc1ccc(C(=O)c2ccccc2)cc1,/,/,.,.,.,/,/
COc1ccc(CNC(=O)O[C@H]2CN(C(=O)OC(C)C)N(C(=O)OC(C)C)[C@@H]3CN(S(=O)(=O)c4ccc(C)cc4)C[C@]23O)cc1OC,/,/,.,.,.,/,/
CCCn1nc(C(=O)Nc2cccc(S(=O)(=O)N(C)c3ccccc3)c2)c2ccccc2c1=O,/,.,.,.,.,/,/
Cc1ccc(NS(=O)(=O)c2ccc(C(=O)N3CCN(c4ccccn4)CC3)cc2)cc1,.,.,.,.,.,.,.
Oc1ccc(Cl)cc1Sc1cc(Cl)ccc1O,/,/,.,.,.,100.2,.
Cc1cc2nc(C)n(CCCNC(=O)Nc3cccc4ccccc34)c2cc1C,.,.,.,.,.,76.1,.
CCCCC[C@@H]1C=C(C(=O)O)[C@H](c2ccc(Cl)c(Cl)c2)N1S(=O)(=O)c1ccc(C)cc1,/,.,.,.,81.4,71.3,.
CCN1/C(=C/C=C/c2oc3ccc(-c4ccccc4)cc3[n+]2CC)Oc2ccc(-c3ccccc3)cc21,.,.,.,?,80.1,100.1,92.5
Cc1ccc(S(=O)(=O)NCC(=O)NCc2ccncc2)cc1,.,.,.,.,.,/,/
COc1ccc(NS(=O)(=O)c2ccc(C(=O)N3CCCCCC3)cc2)cc1,/,.,.,.,75.6,.,.
Nc1nonc1-n1nnc(C(=O)N/N=C/c2ccccc2F)c1-c1cccs1,.,.,.,.,.,/,/
O=C(COC(=O)CNC(=O)c1cc(Cl)cc([N+](=O)[O-])c1)NC(=O)NCc1ccco1,/,.,.,.,.,/,/
Cc1ccc(S(=O)(=O)N2C[C@@H]3[C@H]4CC[C@H](C4)[C@@H]3[C@@H](C)C2CC(=O)c2ccccc2)cc1 (some centres not stated),/,/,.,.,.,/,/
CN(Cc1nc2ccccc2c(=O)[nH]1)C(=O)c1ccc(S(=O)(=O)N(C)C)cc1,.,.,.,.,.,/,/
CC(=O)Nc1ccc(S(=O)(=O)Oc2ccc(C(=S)N3CCCCC3)cc2)cc1,.,.,.,.,.,70.2,.
SMILES,NR2E3 ag-1,T cell modulator,GAA850 FXN act,Myeloid diff 2,NR2E3 ag-2,NR2E3 ag conf,VP16 counter
O=C(Oc1ccnc2cc(Cl)ccc12)N1CCCCCC1,.,.,.,.,.,.,.
CC(C(=O)O)n1cc(C#N)c(=O)[nH]c1=O (configuration not stated),/,/,.,.,.,/,/
OC[C@@H]1CN(CCN2CCOCC2)C[C@H](n2cnc3c(Nc4ccccc4)ncnc32)O1,/,/,.,.,.,/,/
O=C(NCCC1=CCCCC1)c1ccc(Cl)c(S(=O)(=O)N2CCCCC2)c1,.,.,.,.,.,.,.
CC[N+](CC)(CC#Cc1ccccc1)CC#Cc1ccccc1,.,.,.,?,.,/,/
CC(=O)Oc1ccccc1C(=O)N(C1CCCCC1)C1CCCCC1,.,.,.,.,.,/,/
COCCNC(=O)C1(C)CCCN(C(=O)c2cc(OC)c(OC)c(OC)c2)C1 (configuration not stated),/,/,.,.,.,/,/
CCCCn1c(N)c(N(CCOC)C(=O)c2ccc(COc3ccccc3)o2)c(=O)[nH]c1=O,.,.,.,.,.,/,/
COc1ccc(C)cc1NC(=O)c1ccccc1NS(=O)(=O)c1ccc(Cl)s1,.,.,.,.,100.9,99.1,90.5
O=C(Nc1cccc(NC(=O)c2c(F)cccc2F)n1)c1c(F)cccc1F,.,.,.,.,.,79.4,.
Cc1cccc(N2CCN(S(=O)(=O)c3ccc4c(c3)NC(=O)C(C)S4)CC2)c1C (configuration not stated),.,.,.,.,.,.,.
CCOc1ccc(NS(=O)(=O)c2ccc(C(=O)N3CCCC(C)C3)cc2)cc1 (configuration not stated),.,.,.,.,.,73.8,.
Cc1nn(C)c(C(=O)NCc2ccc(Cl)cc2)c1Cl,.,.,.,.,.,89.1,75.1
Cc1ccc2[nH]c(-c3ccccc3)cc(=O)c2c1,.,.,.,?,.,/,/
CC(C)CNC(=S)N1CCC(c2nc(-c3ccc(F)cc3)no2)CC1,.,.,.,.,.,88.4,.
Cc1ccc(C(=O)Nc2nc(-c3ccccn3)cs2)s1,.,.,.,.,.,.,.
Cc1nc2c(-c3ccc(F)cc3)cnn2c(N)c1-c1ccccc1,.,.,.,?,77.3,.,.
CCN(CC)c1ccc(/C=c2\sc3nc4ccccc4n3c2=O)c(O)c1,/,/,.,+,.,78.9,.
COc1ccc(-c2c(C(=O)c3ccccc3)[nH]c(N)c2C(N)=O)cc1OC,/,/,/,.,.,/,/
CC1(C(=O)Nc2cccc(Oc3ccccc3)c2)Cc2c(-c3ccc4c(c3)OCO4)ccnc2O1 (configuration not stated),/,/,.,/,.,/,/

# Bioassay records as filed in PubChem.
